Data reported in ChEMBL document CHEMBL5104109, “The identification of highly efficacious functionalised tetrahydrocyclopenta[c]pyrroles as inhibitors of HBV viral replication through modulation of HBV capsid assembly” (RSC Med Chem, 2022).
Values after ≈ are worked out from the molar mass of the structure shown.

Key:
Hepatitis B virus [1] = assay: Antiviral activity against HBV infected in HepDE19 cells assessed as inhibition of HBV DNA; assay type: functional, organism-based
Outline: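 HepDE19 cells (HepG2-derived, HBV genotype D ayw, Tet-off CMV) seeded at 50,000 cells/well with tetracycline 1 μg/mL overnight. Next day switched to tet-free medium for 4 h, then given compound from 10 μM in a ½-log 8-point series, in duplicate, 0.5% DMSO final. After 7 days at 37 °C, intracellular rcDNA was read by bDNA. EC50 from a 4-parameter fit vs DMSO wells; mean of ≥2 experiments.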

[2] = Metabolic stability in human liver microsomes assessed as half life at 0.3 uM and measured upto 1 hrs; assay type: ADME, Microsome
Outline: (§1)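 Compound at 0.3 μM final was incubated with human or mouse liver microsomes at 0.5 mg/mL in 100 mM potassium phosphate pH 7.4 with 1 mM NADPH at 37 °C. T1/2 = ln(2)/k. CLint = (0.693/t1/2)/0.5 mg/mL microsomal protein.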

[3] = Metabolic stability in CD-1 mouse liver microsomes assessed as half life at 0.3 uM and measured upto 1 hrs; assay type: ADME, Microsome; outline: as §1
[4] = Metabolic stability in human liver microsomes assessed as parent compound remaining at 0.3 uM and measured after 1 hrs; assay type: ADME, Microsome; conditions: read-out: Stability
[5] = Metabolic stability in CD-1 mouse liver microsomes assessed as parent compound remaining at 0.3 uM and measured after 1 hrs; assay type: ADME, Microsome; conditions: read-out: Stability
[6] = AUC (0-infinity) in CD-1 mouse at 10 mg/kg, po; assay type: ADME, organism-based; design: time infinity, dose 10 mg/kg, route po; conditions: in vivo
Outline: (§2)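 Female CD-1 mice were dosed 2.0 mg/kg IV or 10 mg/kg PO in 40% PEG400/5% EtOH/55% water. Serial blood was taken at 5 min (IV), 15 min (PO), 30 min, and 2, 4, 8, 12 and 24 h into K2EDTA, and plasma was prepared. Plasma levels were measured by LC-MS/MS against spiked plasma standards of 0.5–8000 ng/mL. Parameters came from non-compartmental analysis.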

[7] = Cmax in CD-1 mouse at 10 mg/kg, po; assay type: ADME, organism-based; design: dose 10 mg/kg, route po; conditions: in vivo; outline: as §2
[8] = Half life in CD-1 mouse at 10 mg/kg, po or 2 mg/kg, iv; assay type: ADME, organism-based; conditions: in vivo; outline: as §2
Hepatitis B virus [9] = assay: Antiviral activity against HBV infected in NOD.CB17-Prkdc-scid/J hydrodynamic injection mouse model expressing HBV genotype D assessed as log reduction in HBV DNA at 3 mg/kg,po BID for 7 days by qPCR method relative to control; assay type: functional; conditions: time 7 day
Outline: (§3)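 Six-week-old female NOD.CB17-Prkdcscid/J mice received an HBV plasmid by hydrodynamic tail-vein injection (1.6 mL within 5 s). Seven days after injection (day 0), oral gavage dosing began at 3, 10 or 30 mg/kg once or twice daily; controls received vehicle by gavage. Serum was taken on day 0 (predose) and day 7, and HBV DNA was measured in total extracted nucleic acid by qPCR.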

Hepatitis B virus [10] = assay: Antiviral activity against HBV infected in NOD.CB17-Prkdc-scid/J hydrodynamic injection mouse model expressing HBV genotype D assessed as log reduction in HBV DNA at 10 mg/kg,po BID for 7 days by qPCR method relative to control; assay type: functional; conditions: time 7 day; outline: as §3
Hepatitis B virus [11] = assay: Antiviral activity against HBV infected in NOD.CB17-Prkdc-scid/J hydrodynamic injection mouse model expressing HBV genotype D assessed as log reduction in HBV DNA at 30 mg/kg,po BID for 7 days by qPCR method relative to control; assay type: functional; conditions: time 7 day; outline: as §3
Hepatitis B virus [12] = assay: Antiviral activity against HBV infected in NOD.CB17-Prkdc-scid/J hydrodynamic injection mouse model expressing HBV genotype D assessed as log reduction in HBV DNA at 30 mg/kg,po QD for 7 days by qPCR method relative to control; assay type: functional; conditions: time 7 day; outline: as §3
[13] = Aqueous solubility of compound at pH 7.4; assay type: physicochemical; conditions: buffer
Outline: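 A 10 mM DMSO stock was diluted into PBS pH 7.4 to 200 μM compound, 2% DMSO final, and shaken 18–24 h at 22 °C. Samples were filtered by centrifugation and the filtrate quantified by UPLC-UV/MS against a standard curve of 4–200 μM in DMSO.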

[14] = Cytotoxicity against human HepDE19 cells assessed as reduction in cell viability upto 25 uM; assay type: toxicity, cell-based; conditions: hepde19, 25 µM
Outline: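 Run on HepDE19 replicate plates seeded at 5,000 cells/well after tetracycline removal. Cells were exposed to compound for 4 days at 37 °C, 5% CO2. Viability was read as intracellular ATP by CellTiter-Glo luminescence, expressed as % of DMSO controls. CC50 came from a 4-parameter curve fit, as the mean of ≥2 experiments.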

in vitro [15] = conditions: human, liver microsomes
in vitro [16] = conditions: CD-1, mouse, liver microsomes
Hepatitis B virus [17] = assay: Antiviral activity against HBV infected in NOD.CB17-Prkdc-scid/J hydrodynamic injection mouse model expressing HBV genotype D assessed as log reduction in HBV DNA at 100 mg/kg,po QD for 7 days by qPCR method relative to control; assay type: functional; conditions: time 7 day
Hepatitis B virus [18] = assay: Antiviral activity against HBV infected in NOD.CB17-Prkdc-scid/J hydrodynamic injection mouse model expressing HBV genotype D assessed as log reduction in HBV DNA at 3 mg/kg,po QD for 7 days by qPCR method relative to control; assay type: functional; conditions: time 7 day; outline: as §3
Hepatitis B virus [19] = assay: Antiviral activity against HBV infected in NOD.CB17-Prkdc-scid/J hydrodynamic injection mouse model expressing HBV genotype D assessed as log reduction in HBV DNA at 10 mg/kg,po QD for 7 days by qPCR method relative to control; assay type: functional; conditions: time 7 day; outline: as §3

Structure (SMILES)	EC50 (Hepatitis B virus [1])	AUC [6]	Cmax [7]	half-life [8]	solubility [13]	microsomal CLint at 1 h, 0.3 µM (in vitro [15])	microsomal CLint at 1 h, 0.3 µM (in vitro [16])	further results
CCOC(=O)C1=C(CN2CCOCC2)NC(c2nccs2)=NC1c1ccc(F)cc1Br (stereo unspecified)	110 nM							
COC(=O)C1=C(CN2CCOC[C@H]2C(=O)O)NC(c2nccs2)=N[C@H]1c1ccc(F)cc1Br	50 nM							
O=C(Nc1cc(F)c(F)c(F)c1)c1ccc(F)c(S(=O)(=O)N2CCC(O)CC2)c1	650 nM							
Cn1cnc(COC(=O)N[C@H]2CCc3c2cn(C)c3C(=O)Nc2ccc(F)c(Cl)c2)n1	52 nM	46700 ng·h/mL	4270 ng/mL	2.6 h	24 µM (≈ 10.7 µg/mL)	5.4 µL/min/mg	12.2 µL/min/mg	half-life at 0.3 µM [2]: 4.27 h; half-life at 0.3 µM [3]: 1.9 h; remaining at 1 h, 0.3 µM [4]: 87%; remaining at 1 h, 0.3 µM [5]: 81%; log(activity) (Hepatitis B virus [9]): 0.8; log(activity) (Hepatitis B virus [10]): 1.9; log(activity) (Hepatitis B virus [11]): 2.5; log(activity) (Hepatitis B virus [12]): 1.8; Activity [14]: Non-Toxic
Cn1c(Cl)c2c(c1C(=O)Nc1ccc(F)c(Cl)c1)CC[C@@H]2NC(=O)OCc1c[nH]nn1	14 nM	30600 ng·h/mL	2510 ng/mL	3.5 h	< 4 µM	11.2 µL/min/mg	20.2 µL/min/mg	
Cn1c(Cl)c2c(c1C(=O)Nc1ccc(F)c(Cl)c1)CC[C@@H]2NC(=O)OCc1nc[nH]n1	11 nM				< 4 µM	8.6 µL/min/mg	29.7 µL/min/mg	
Cn1cnc(COC(=O)N[C@H]2CCc3c(C(=O)Nc4ccc(F)c(Cl)c4)ccc(F)c32)n1	77 nM	9870 ng·h/mL	1610 ng/mL	2.5 h		6.2 µL/min/mg	20.6 µL/min/mg	half-life at 0.3 µM [2]: 3.22 h; half-life at 0.3 µM [3]: 1.23 h; remaining at 1 h, 0.3 µM [4]: 83%; remaining at 1 h, 0.3 µM [5]: 56%; log(activity) (Hepatitis B virus [10]): 0.6; log(activity) (Hepatitis B virus [11]): 2.1; log(activity) (Hepatitis B virus [17]): 1
Cn1cnc(COC(=O)N[C@H]2CCc3c2c(Br)n(C)c3C(=O)Nc2ccc(F)c(Cl)c2)n1	12 nM				< 4 µM	8.5 µL/min/mg	31.4 µL/min/mg	
Cn1cc2c(c1C(=O)Nc1ccc(F)c(Cl)c1)CC[C@@H]2NC(=O)OCc1c[nH]nn1	57 nM	60600 ng·h/mL	4530 ng/mL	5.8 h	10 µM (≈ 4.33 µg/mL)	7.9 µL/min/mg	21.6 µL/min/mg	log(activity) (Hepatitis B virus [12]): 2; log(activity) (Hepatitis B virus [18]): 0.8; log(activity) (Hepatitis B virus [19]): 1.5
Cn1cc(COC(=O)N[C@H]2CCc3c2cn(C)c3C(=O)Nc2ccc(F)c(Cl)c2)nn1	52 nM				< 4 µM	24.4 µL/min/mg	38.4 µL/min/mg	
Cc1c2c(c(C(=O)Nc3ccc(F)c(Cl)c3)n1C)CC[C@@H]2NC(=O)OCc1ncn(C)n1	114 nM				5 µM (≈ 2.3 µg/mL)	12.7 µL/min/mg	52.8 µL/min/mg	
Cn1cnc(COC(=O)N[C@@H]2CCc3c2cn(C)c3C(=O)Nc2ccc(F)c(Cl)c2)n1	3500 nM							Activity [14]: Non-Toxic
Cn1cc2c(c1C(=O)Nc1ccc(F)c(Cl)c1)CC[C@@H]2NC(=O)OCc1nc[nH]n1	50 nM	40700 ng·h/mL	3860 ng/mL	4.8 h	23 µM (≈ 9.96 µg/mL)	4.1 µL/min/mg	12.3 µL/min/mg	log(activity) (Hepatitis B virus [19]): 0.6
Cn1cnc(COC(=O)N[C@H]2CCc3c2c(Cl)n(C)c3C(=O)Nc2ccc(F)c(Cl)c2)n1	13 nM				5 µM (≈ 2.41 µg/mL)	8.8 µL/min/mg	33.8 µL/min/mg	
C[C@H](NS(=O)(=O)c1cc(C(=O)Nc2ccc(F)c(C#N)c2)n(C)c1)C(F)(F)F [BERSACAPAVIR]	45 nM							
O=C(NCc1cnc(C(F)(F)F)s1)c1ccc2c(c1)NC(=O)c1ccccc1S2(=O)=O [VEBICORVIR]	250 nM							
